Screening results (PubChem BioAssay)
In the library only some 1.8% were active in any assay of this set; here they are far more common.
RanGTP-Impb inh = disruptors of Ran-importin-beta complex formation – biochemical, FRET, CFP-Ran, YFP-importin-beta, homogeneous, primary screen | cell-free CFP-Ran/YFP-importin-beta FRET ratio | inhibition, % (test concentration not listed) | hit rate 1.1% among 300,000 | AID 2216;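 active = more than half of the replicate wells show a fall in the fluorescence ratio signal beyond about 16%, limit read from the data, passing the limit was not always enough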;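 note: 0% = DMSO wells and 100% = Ran loaded with GDP instead of GTP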
Runt-SMMHC FRET = inhibitors of human RUNX1 Runt domain binding to CBFb-SMMHC; AID 1434; inhibition, % at 20 µM; Cerulean-Runt/Venus-CBFb-SMMHC FRET ratio 530/480, 1 h; hit rate 0.74% among 220,000; Q01196+Q13951;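 active = mean inhibition across duplicate retests at 20 µM reaching about 50%, limit read from the data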;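 note: 0% = DMSO wells and 100% = wells with excess untagged CBFb-SMMHC; inhibitors lower the FRET ratio by blocking Runt binding to CBFb-SMMHC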
Hck Nef HTS = human Hck-Nef kinase inhibition; Recombinant Hck-YEEI plus Nef, Z-Lyte FRET kinase assay; AID 463187; inhibition, % at 20 µM; hit rate 0.68% among 220,000; P08631;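 active = Hck-Nef kinase inhibition above about 50%, limit read from the data; inactive = inhibition below that limit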;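 note: 0% = DMSO with Hck plus Nef and 100% = Hck alone without Nef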
Target sequence (P08631 whole entry, looked up): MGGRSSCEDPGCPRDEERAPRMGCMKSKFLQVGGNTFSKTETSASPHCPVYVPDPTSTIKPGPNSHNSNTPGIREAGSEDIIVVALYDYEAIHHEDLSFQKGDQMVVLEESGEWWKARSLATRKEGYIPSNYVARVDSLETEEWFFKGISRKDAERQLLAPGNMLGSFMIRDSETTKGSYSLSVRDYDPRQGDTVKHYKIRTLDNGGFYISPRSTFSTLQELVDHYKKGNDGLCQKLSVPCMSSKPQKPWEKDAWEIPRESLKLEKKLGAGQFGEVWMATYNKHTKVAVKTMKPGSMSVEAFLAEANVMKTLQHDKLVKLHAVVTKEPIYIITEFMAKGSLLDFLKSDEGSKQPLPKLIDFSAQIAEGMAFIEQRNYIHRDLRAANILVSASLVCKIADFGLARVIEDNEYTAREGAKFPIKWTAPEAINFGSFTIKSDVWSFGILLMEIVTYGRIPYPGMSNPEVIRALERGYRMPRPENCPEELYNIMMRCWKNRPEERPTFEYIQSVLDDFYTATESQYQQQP
Runt-CBFb FRET = Runt domain-CBFb interaction inhibition; Q01196+Q13951; Cerulean-Runt/Venus-CBFb FRET ratio 530/480, 1 h; inhibition, % at 20 µM; hit rate 0.46% among 220,000; AID 1496;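 active = inhibition over about 50% at 20 µM in the single-dose screen, limit read from the data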;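 note: 0% = DMSO wells and 100% = excess unlabeled CBFb competitor control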
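Assay system: Cerulean-Runt domain fusion protein, energy donor; Signal: fluorescence energy transfer, 422 nm excitation, 530/480 nm emission; Timing: 1 h compound exposure, room temperature; Control set: unlabeled CBFb; Medium: Tris buffer pH 7.5 with salts and BSA; Compound: single test concentration of 20 µM, 1% DMSO final; Probe or stimulus: Venus-CBFb 100 nM.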
* marks the source's active call; other numbers are inactive results; ? = inconclusive; . = no result shown.

SMILES	RanGTP-Impb inh	Runt-SMMHC FRET	Hck Nef HTS	Runt-CBFb FRET
CSc1ccccc1NC(=O)c1cc2c(=O)n3ccccc3nc2s1	71*	.	.	.
COc1cc(/C=C(\C#N)C(=O)Nc2cccc(C(=O)O)c2)ccc1OCc1ccc(F)cc1	4	.	.	.
Cn1c(N)c(S(=O)(=O)N2CCN(c3cccc(Cl)c3)CC2)c(=O)n(C)c1=O	-1	.	.	.
CCOCCCNC(=O)/C(C#N)=C/c1ccc(-c2ccc(S(=O)(=O)N3CCOCC3)cc2)o1	?	10	2	3
CC(C)(C)OC(=O)NCCC(=O)Oc1ccc2ccc(=O)oc2c1	5	68*	73*	43
O=C(COC(=O)CCN1C(=O)/C(=C\C=C\c2ccccc2)SC1=S)Nc1cc(F)ccc1F	-4	-16	126*	-2
COc1ccc(C2C3=C(CCCC3=O)N(CC(=O)O)C3=C2C(=O)CCC3)cc1Cl	112*	.	.	.
COc1ccc(NC(=O)c2ccc(COc3ccccc3OC)o2)cc1OC	13*	-5	1	-1
COc1ccc(CCNC(=O)c2cc(-c3ccccn3)nc3c(Cl)cccc23)cc1OC	24*	0	24	-1
O=C(Nc1ccc(Cl)c(Cl)c1)Nc1ccccn1	-4	.	.	.
Cc1ccsc1/C=N\NC(=O)Cn1nnc2ccccc21	?	-2	2	0
CCOC(=O)c1c(C)n(C)c2cc(OCCN(CC)CC)ccc12	-1	-1	1	-1
COc1ccc(/C=C2\CCCc3c2nc2ccccc2c3C(=O)O)cc1OC	37*	81*	-9	12
Cc1ccc(S(=O)(=O)N(C)C)cc1NC(=O)COC(=O)COc1ccc2c(c1)CCC2	-5	.	.	.
CCN(CC)c1ccc2cc(C(N)=O)c(=N)oc2c1	151*	92*	22	20
O=C1CC(c2ccco2)Sc2ccccc2N1 (stereo unspecified)	2	.	.	.
COc1ccc(C(=O)N=c2c(C#N)cc3c(=O)n4cccc(C)c4nc3n2Cc2ccco2)cc1	78*	.	8	70*
Cc1ccc(NC(=O)CN2C(=O)c3ccccc3C2=O)nc1	4	-2	12	-1
O=C1C2CC=C(Cl)CC2C(=O)N1c1ncn[nH]1 (stereo unspecified)	2	-5	0	-3
CC(=O)c1cccc(NC(=O)CCc2nnc3ccc(NCc4ccc5c(c4)OCO5)nn23)c1	2	.	.	.
COCCCNC(=O)c1cc2c(=O)n3cccc(C)c3nc2s1	-6	.	.	.
Cc1ccc(NC(=O)CCCC(=O)O)c(-c2nc3ccccc3[nH]c2=O)c1	0	.	.	.
Cc1c(C(=O)O)cccc1-c1ccc(/C=C2\SC(=O)NC2=O)o1	7	.	.	.
CC(=O)c1c(N2CCN(Cc3ccccc3)CC2)nc(=S)n(-c2ccccc2)c1C	85*	98*	0	46
CCOc1cccc(OCCOCCNC(C)(C)C)c1	-1	-7	3	-1
SMILES	RanGTP-Impb inh	Runt-SMMHC FRET	Hck Nef HTS	Runt-CBFb FRET
CCN1C(=O)c2cccc3c(S(=O)(=O)NCc4cccnc4)ccc1c23	23*	57*	1	-23
COc1ccc(OC)c(C2C3CN(C(C)C)CC=C3C(C#N)=C(N)C2(C#N)C#N)c1 (stereo unspecified)	31*	79*	38	42
COc1ccc(/C=C2\OC(=O)c3c(OC)cccc32)cc1OC	39*	-16	6	5
COC(=O)c1ccc(N(CC(=O)NC2CCCCC2)C(=O)CNC(=O)c2ccco2)cc1	-2	.	.	.
COc1cc2ncnc(NCc3cccc(Cl)c3)c2cc1OC	2	2	65*	-2
COc1ccc(OC)c(N=c2oc3cc(O)ccc3cc2C(N)=O)c1	158*	117*	21	120*
COC(=O)C1C(=O)C2=C(CC1C)NC(C)=C(C(=O)OC(C)C)C2c1ccc(OC)c(O)c1 (stereo unspecified)	-2	4	6	0
CCn1c(SCC(=O)NCC2CCCO2)nnc1-c1c[nH]c2ccccc12 (stereo unspecified)	5	-3	6	4
C/C(=N\NC(=O)CC#N)c1cc2ccc(O)cc2oc1=O	2	92*	-3	20
Cn1c(=O)c(/C=C/c2ccccc2)nc2ccccc21	53*	99*	7	26
CCCc1[nH]nc2c1C(c1ccoc1)C(C#N)=C(N)O2 (stereo unspecified)	?	-1	1	-2
COc1cccc(-c2nc(CS(=O)(=O)CC(=O)Nc3ccccc3Br)c(C)o2)c1	6	.	.	.
CSc1nc(N)c2c(n1)OC(N)=C(C#N)C2c1cccnc1 (stereo unspecified)	105*	2	8	2
Cc1nc2c(sc3nc(N4CCOCC4)c4c(c32)CC(C)(C)OC4)c(-c2ccccc2)c1C(=O)O	23*	82	-72	14
O=C1C2CC=CCC2C(=O)N1c1ncn[nH]1 (stereo unspecified)	39*	-8	9	0
N#CC1=C(N)Oc2cc(O)c(Cl)cc2C1c1ccccc1F (stereo unspecified)	131*	.	.	.
CC(C)N1CCc2c(sc(NC(=O)CN3C(=O)c4ccccc4C3=O)c2C(N)=O)C1	142*	129*	12	98*
Cc1cc2c(C)cc(=O)oc2c2c1NCCC2	10	60*	97*	17
CN(C)CCCNC(=S)NCCNc1nc2cc3c(cc2cc1C#N)OCO3	72*	113*	51*	84*
CC(C)OCCCn1c(=N)c(S(=O)(=O)c2ccccc2)cc2c(=O)n3ccccc3nc21	-3	.	.	.
O=C(Nc1ccc2c(c1)OCCO2)C1CCCN(S(=O)(=O)c2cnc[nH]2)C1 (stereo unspecified)	143*	4	14	-1
CC1=CC(c2ccccc2)n2nc(NS(=O)(=O)c3ccc(C)cc3)nc2N1 (stereo unspecified)	.	85*	15	35
COc1ccc2nc3ccccc3nc2c1	38*	86*	8	1
Cc1cccn2c(=O)c3cc(C(N)=S)c(=N)n(CCCN4CCOCC4)c3nc12	-2	88*	44	4
CCCCn1c(N)c(N(CC(C)C)C(=O)c2cccc(OCc3ccccc3)c2)c(=O)[nH]c1=O	7	.	.	.
SMILES	RanGTP-Impb inh	Runt-SMMHC FRET	Hck Nef HTS	Runt-CBFb FRET
C=CCN(C(=O)c1csnn1)C(C(=O)NC1CCCC1)c1ccc(OC)cc1 (stereo unspecified)	3	.	.	.
O=C(CCn1cnnn1)Nc1ccc(F)cc1	0	-3	20	2
COc1ccccc1/C=C(\NC(=O)c1ccccc1)C(=O)NCc1ccco1	-1	.	.	.
O=C(NC1CCN(C(=O)c2ccccc2Br)CC1)c1ccccc1	0	.	.	.
CCCNC(=O)c1c(N)n(-c2cccc(OC)c2)c2nc3ccccc3nc12	80*	-20	77*	62*
O=C(CCn1c(=O)c2ccccc2n(Cc2cc(=O)n3ccccc3n2)c1=O)NCc1ccco1	-1	4	-9	-1
CCC1=NN(C(=O)Cc2ccc([N+](=O)[O-])cc2)C(O)(c2ccncc2)C1 (stereo unspecified)	18*	-2	16	-2
CC1(C)Cc2c(sc3[nH]c(=S)[nH]c(=O)c23)CO1	1	.	16	.
CCOC(=O)c1cc(-c2ccccc2)nc2nc(N(CC)CC)sc12	45*	.	.	.
CS(=O)(=O)N1CCc2cc(C(=O)Nc3ccc(Cl)cc3)ccc21	-4	.	.	.
COc1ccccc1CNC(=O)CN1C(=O)c2cccc(N)c2C1=O	27*	.	.	.
